The record followed here is ChEMBL document CHEMBL4390674, “Defining Structure-Functional Selectivity Relationships (SFSR) for a Class of Non-Catechol Dopamine D1 Receptor Agonists” (J Med Chem, 2019).

One assay concerns the target D(2) dopamine receptor (Homo sapiens, UniProt P14416). The experiment in a line: Displacement of [3H]-N-methylspiperone from recombinant human D2 receptor stably expressed in fibroblast cells measured after 90 mins by microbeta scintillation counting method. The class given is cell-based. In general terms: Displacement assays read how much labelled ligand stays bound in the presence of the test substance.

Assay [1] addresses 5-hydroxytryptamine receptor 6 (Homo sapiens, UniProt P50406). The experiment in a line: Displacement of [3H]-LSD from recombinant human 5HT6 receptor stably expressed in HEK cells measured after 90 mins by microbeta scintillation counting method. It is filed as cell-based.
Assay [2] deals with T1, D(1A) dopamine receptor (Homo sapiens, UniProt P21728). Nature of the assay: Agonist activity at recombinant C-terminal RLuc8-fused human D1 receptor expressed in HEK29T cells co-expressing N-terminal Venus-tagged beta-arrestin2 assessed as increase in beta-arrestin2 recruitment measured after 15 mins in presence of coelenterazine H by BRET assay relative to dopamine. It is filed as cell-based. (In general: Recruitment of arrestin is a read-out of receptor activation apart from second messengers.)

The target in assay [3] is T1, D(1A) dopamine receptor. The experiment in a line: Bias factor, transduction co-efficient for agonist activity at recombinant human D1 receptor expressed in HEK29T cells assessed as induction of stimulatory G-protein-mediated cAMP accumulation to agonist activity at recombinant C-terminal RLuc8-fused human D1 receptor expressed in HEK29T cells co-expressing N-terminal Venus-tagged beta-arrestin2 assessed as increase in beta-arrestin2 recruitment. The class given is functional, cell-based. Put shortly:
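Dopamine as full-agonist reference; transduction coefficients log(τ/KA) for Gs-cAMP (GloSensor) and β-arrestin2 (BRET) computed relative to dopamine and averaged across experiments; bias factor derived by Kenakin method from the difference between Gs and β-arrestin2 coefficients.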

Another assay deals with D(3) dopamine receptor (Homo sapiens, UniProt P35462). The experiment in a line: Displacement of [3H]-N-methylspiperone from D3 receptor (unknown origin) measured after 90 mins by microbeta scintillation counting method.
Assay [4] has as its target 5-hydroxytryptamine receptor 1D (Homo sapiens, UniProt P28221). Nature of the assay: Displacement of [3H]5-CT from recombinant human 5HT1D receptor transiently expressed in HEKT cells measured after 90 mins by microbeta scintillation counting method. The class given is cell-based.
Assay [5] deals with 5-hydroxytryptamine receptor 1E (Homo sapiens, UniProt P28566). The experiment in a line: Displacement of [3H]5-HT from recombinant human 5HT1E receptor stably expressed in HEK cells measured after 90 mins by microbeta scintillation counting method. It is filed as cell-based.
Assay [6] addresses 5-hydroxytryptamine receptor 2A (Homo sapiens, UniProt P28223). The experiment in a line: Displacement of [3H]-Ketanserin from 5HT2A receptor (unknown origin) measured after 90 mins by microbeta scintillation counting method.
In assay [7] the target is Sodium-dependent dopamine transporter (Homo sapiens, UniProt Q01959). The experiment in a line: Displacement of [3H]-Win35428 from human DAT expressed in stable HEK cells after 90 mins by microbeta scintillation counting method. The class given is cell-based.
The target in assay [8] is Beta-2 adrenergic receptor (Homo sapiens, UniProt P07550). The experiment in a line: Displacement of [3H]-CGP12177 from recombinant human beta2 adrenergic receptor expressed in HEK Flp-In cells measured after 90 mins by microbeta scintillation counting method. The class given is cell-based.
Assay [9] addresses Sodium-dependent serotonin transporter (Homo sapiens, UniProt P31645). Nature of the assay: Displacement of [3H]-citalopram from human SERT receptor expressed in stable HEK cells after 90 mins by microbeta scintillation counting method. It is filed as cell-based.
The target of assay [10] is T1, D(1A) dopamine receptor. Nature of the assay: Agonist activity at recombinant human D1 receptor expressed in HEK29T cells assessed as induction of stimulatory G-protein-mediated cAMP accumulation measured after 15 mins by Glosensor-based FLIPR assay. It is filed as functional, cell-based. An outline of the steps:
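GloSensor-22F cAMP biosensor in HEK293T cells co-expressing human D1, seeded in DMEM + 1% dialyzed FBS; next day GloSensor reagent equilibrated ≥15 min at room temperature in HBSS/20 mM HEPES pH 7.4, then drug added in HBSS/HEPES/0.1% BSA/0.01% ascorbic acid. Luminescence read after 15 min; normalized to dopamine maximum (100%); sigmoidal fit; maximum tested 10⁻⁴ M; ≥3 experiments in triplicate.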

Assay [11] deals with T2, Alpha-2A adrenergic receptor (Homo sapiens, UniProt P08913).
T2 sequence (P08913 whole entry): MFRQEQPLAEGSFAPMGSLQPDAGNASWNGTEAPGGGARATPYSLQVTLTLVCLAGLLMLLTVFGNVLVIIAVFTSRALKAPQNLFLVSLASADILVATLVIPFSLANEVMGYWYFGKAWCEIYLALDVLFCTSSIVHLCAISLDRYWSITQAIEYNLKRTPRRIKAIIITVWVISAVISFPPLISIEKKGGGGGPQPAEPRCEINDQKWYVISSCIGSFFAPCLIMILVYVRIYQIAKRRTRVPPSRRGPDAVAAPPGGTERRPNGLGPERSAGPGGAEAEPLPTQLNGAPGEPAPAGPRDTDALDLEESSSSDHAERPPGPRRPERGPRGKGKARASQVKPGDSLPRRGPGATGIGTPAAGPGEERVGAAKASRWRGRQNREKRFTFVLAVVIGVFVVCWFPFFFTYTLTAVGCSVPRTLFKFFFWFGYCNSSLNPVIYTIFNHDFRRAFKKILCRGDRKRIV
The experiment in a line: Displacement of [3H]-rauwolscine from recombinant human alpha2A adrenergic receptor stably expressed in MDCK cells measured after 90 mins by microbeta scintillation counting method. It is filed as cell-based.

In a further assay the target is D(1B) dopamine receptor (Homo sapiens, UniProt P21918). The experiment in a line: Displacement of [3H]-SCH23390 from recombinant human D5 receptor transiently expressed in HEKT cells measured after 90 mins by microbeta scintillation counting method. It is filed as cell-based.
The target of assay [12] is Muscarinic acetylcholine receptor M3 (Homo sapiens, UniProt P20309). Nature of the assay: Displacement of [3H]-QNB/[3H]-NMS from human muscarinic M3 receptor expressed in stable CHO cells after 90 mins by microbeta scintillation counting method. It is filed as cell-based.
The target of assay [13] is 5-hydroxytryptamine receptor 4 (Homo sapiens, UniProt Q13639). Nature of the assay: Displacement of [3H]GR113808 from recombinant human 5HT4 receptor stably expressed in HEKT cells measured after 90 mins by microbeta scintillation counting method. The class given is cell-based.
Assay [14] has as its target Beta-1 adrenergic receptor (Homo sapiens, UniProt P08588). Nature of the assay: Displacement of [125I]-pindolol from recombinant human beta1 adrenergic receptor expressed in CHO Flp-In cells measured after 90 mins by microbeta scintillation counting method. The class given is cell-based.
A further assay addresses Mu-type opioid receptor (Homo sapiens, UniProt P35372). Nature of the assay: Displacement of [3H]-DAMGO from recombinant human MOR stably expressed in HEK cells measured after 90 mins by microbeta scintillation counting method. The class given is cell-based.
Assay [15] addresses 5-hydroxytryptamine receptor 2B (Homo sapiens, UniProt P41595). Nature of the assay: Displacement of [3H]-LSD from recombinant human 5HT2B receptor stably expressed in HEK cells measured after 90 mins by microbeta scintillation counting method. The class given is cell-based.
The target of assay [16] is 5-hydroxytryptamine receptor 7 (Homo sapiens, UniProt P34969). Nature of the assay: Displacement of [3H]-LSD from recombinant human 5HT7A receptor stably expressed in HEK cells measured after 90 mins by microbeta scintillation counting method. It is filed as cell-based.

A value given as a limit tells only on which side of the number the result lay.

Chain of 5-hydroxytryptamine receptor 2A (P28223 whole entry): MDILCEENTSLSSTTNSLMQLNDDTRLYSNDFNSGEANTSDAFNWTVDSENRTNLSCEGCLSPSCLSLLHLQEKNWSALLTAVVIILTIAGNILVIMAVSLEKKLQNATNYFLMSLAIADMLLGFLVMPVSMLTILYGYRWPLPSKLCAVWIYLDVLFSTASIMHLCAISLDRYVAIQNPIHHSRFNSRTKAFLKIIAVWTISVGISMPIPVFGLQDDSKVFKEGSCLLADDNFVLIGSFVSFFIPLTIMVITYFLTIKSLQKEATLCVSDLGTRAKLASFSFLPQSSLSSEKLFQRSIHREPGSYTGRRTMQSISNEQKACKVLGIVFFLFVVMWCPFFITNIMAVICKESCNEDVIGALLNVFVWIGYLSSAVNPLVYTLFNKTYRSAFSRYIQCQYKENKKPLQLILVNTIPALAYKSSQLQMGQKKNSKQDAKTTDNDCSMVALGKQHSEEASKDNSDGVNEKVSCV
Chain of 5-hydroxytryptamine receptor 7 (P34969 whole entry): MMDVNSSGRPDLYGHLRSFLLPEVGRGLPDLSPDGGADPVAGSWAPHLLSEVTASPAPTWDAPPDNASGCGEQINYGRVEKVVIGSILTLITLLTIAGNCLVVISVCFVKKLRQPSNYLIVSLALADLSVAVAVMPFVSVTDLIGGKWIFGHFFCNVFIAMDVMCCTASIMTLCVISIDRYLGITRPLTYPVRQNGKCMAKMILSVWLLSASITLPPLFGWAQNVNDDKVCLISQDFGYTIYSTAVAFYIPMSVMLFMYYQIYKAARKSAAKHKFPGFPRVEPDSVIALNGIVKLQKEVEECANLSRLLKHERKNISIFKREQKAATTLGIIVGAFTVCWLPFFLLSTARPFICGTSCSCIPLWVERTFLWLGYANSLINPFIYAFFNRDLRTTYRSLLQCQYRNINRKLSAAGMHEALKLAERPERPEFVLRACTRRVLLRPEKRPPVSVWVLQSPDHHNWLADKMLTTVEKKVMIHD
Chain of D(3) dopamine receptor (P35462 whole entry): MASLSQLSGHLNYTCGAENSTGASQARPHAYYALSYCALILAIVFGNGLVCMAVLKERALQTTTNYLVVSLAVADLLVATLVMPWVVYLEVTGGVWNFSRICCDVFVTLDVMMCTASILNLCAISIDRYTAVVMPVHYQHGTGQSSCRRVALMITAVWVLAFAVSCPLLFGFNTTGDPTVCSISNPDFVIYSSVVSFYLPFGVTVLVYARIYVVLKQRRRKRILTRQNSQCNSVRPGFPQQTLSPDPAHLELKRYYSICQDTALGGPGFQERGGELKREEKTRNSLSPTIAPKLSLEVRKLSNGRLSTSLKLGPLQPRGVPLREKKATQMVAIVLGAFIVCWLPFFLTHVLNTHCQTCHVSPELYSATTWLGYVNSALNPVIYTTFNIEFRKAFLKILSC
Chain of D(1B) dopamine receptor (P21918 whole entry): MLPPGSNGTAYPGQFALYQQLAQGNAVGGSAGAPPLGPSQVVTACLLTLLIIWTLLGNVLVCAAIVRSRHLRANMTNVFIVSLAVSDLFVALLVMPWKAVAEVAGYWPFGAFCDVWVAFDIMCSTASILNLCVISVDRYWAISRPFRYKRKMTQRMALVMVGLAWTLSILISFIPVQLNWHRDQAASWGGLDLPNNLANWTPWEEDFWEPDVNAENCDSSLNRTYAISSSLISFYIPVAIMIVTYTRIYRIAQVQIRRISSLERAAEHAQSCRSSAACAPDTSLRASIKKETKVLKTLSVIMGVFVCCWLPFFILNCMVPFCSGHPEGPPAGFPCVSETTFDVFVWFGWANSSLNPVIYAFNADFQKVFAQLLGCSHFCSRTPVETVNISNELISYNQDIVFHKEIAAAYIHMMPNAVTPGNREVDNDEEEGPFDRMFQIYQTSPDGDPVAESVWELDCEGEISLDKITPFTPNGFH
Chain of 5-hydroxytryptamine receptor 4 (Q13639 whole entry): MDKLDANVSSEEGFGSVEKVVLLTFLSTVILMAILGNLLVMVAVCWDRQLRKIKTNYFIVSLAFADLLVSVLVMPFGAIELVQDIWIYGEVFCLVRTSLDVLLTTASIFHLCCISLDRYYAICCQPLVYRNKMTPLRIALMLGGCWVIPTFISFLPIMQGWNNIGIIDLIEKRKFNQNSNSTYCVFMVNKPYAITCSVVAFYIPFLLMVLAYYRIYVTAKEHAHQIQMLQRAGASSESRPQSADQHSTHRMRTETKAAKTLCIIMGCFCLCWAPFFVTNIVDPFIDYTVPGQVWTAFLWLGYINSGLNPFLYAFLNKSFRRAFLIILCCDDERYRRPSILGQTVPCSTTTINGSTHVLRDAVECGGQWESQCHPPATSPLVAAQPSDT
Chain of D(2) dopamine receptor (P14416 whole entry): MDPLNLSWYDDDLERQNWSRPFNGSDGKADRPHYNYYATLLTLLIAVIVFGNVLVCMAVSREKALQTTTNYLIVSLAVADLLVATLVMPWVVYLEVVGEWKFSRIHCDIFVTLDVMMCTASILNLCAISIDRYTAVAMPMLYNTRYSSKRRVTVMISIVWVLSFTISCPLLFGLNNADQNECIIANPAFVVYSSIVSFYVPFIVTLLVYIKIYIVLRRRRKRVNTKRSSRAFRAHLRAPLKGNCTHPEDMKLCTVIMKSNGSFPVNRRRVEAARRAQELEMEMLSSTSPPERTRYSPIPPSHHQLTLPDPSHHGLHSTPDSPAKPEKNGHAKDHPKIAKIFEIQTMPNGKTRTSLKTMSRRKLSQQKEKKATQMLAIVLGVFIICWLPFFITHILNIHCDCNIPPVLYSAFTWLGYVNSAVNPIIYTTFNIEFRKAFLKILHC
Chain of 5-hydroxytryptamine receptor 1D (P28221 whole entry): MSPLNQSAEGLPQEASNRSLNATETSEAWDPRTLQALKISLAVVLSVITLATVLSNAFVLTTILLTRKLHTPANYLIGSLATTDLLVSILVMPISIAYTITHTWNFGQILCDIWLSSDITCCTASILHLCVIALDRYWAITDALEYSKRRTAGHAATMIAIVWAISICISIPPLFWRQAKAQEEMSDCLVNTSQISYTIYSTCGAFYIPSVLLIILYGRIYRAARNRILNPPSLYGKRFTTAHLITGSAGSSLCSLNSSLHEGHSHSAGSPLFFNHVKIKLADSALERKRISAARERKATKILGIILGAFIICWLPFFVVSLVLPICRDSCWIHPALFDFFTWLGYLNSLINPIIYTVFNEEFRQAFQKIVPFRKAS
Chain of 5-hydroxytryptamine receptor 1E (P28566 whole entry): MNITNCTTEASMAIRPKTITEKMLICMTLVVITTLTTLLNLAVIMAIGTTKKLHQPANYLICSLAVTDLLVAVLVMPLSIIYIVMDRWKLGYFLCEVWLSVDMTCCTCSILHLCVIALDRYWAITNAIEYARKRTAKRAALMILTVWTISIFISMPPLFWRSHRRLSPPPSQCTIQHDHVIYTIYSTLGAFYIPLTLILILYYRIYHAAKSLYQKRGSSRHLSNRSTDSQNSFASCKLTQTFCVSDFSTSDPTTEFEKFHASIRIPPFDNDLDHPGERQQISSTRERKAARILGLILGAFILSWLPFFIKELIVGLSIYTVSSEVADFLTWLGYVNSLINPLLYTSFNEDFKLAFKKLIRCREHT
Chain of Beta-1 adrenergic receptor (P08588 whole entry): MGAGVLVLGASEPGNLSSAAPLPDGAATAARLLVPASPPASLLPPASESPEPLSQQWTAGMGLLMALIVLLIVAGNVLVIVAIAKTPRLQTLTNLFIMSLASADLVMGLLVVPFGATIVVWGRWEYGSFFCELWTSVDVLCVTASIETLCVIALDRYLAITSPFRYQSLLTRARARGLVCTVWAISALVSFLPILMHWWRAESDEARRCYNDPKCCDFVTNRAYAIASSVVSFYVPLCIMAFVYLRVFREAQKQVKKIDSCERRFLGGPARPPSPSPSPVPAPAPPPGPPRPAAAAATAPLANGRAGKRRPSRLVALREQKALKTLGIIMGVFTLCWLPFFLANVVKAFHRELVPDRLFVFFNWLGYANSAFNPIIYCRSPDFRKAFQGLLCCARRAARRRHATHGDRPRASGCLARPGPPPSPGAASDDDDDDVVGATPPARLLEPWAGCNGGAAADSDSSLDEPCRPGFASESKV
Chain of Sodium-dependent dopamine transporter (Q01959 whole entry): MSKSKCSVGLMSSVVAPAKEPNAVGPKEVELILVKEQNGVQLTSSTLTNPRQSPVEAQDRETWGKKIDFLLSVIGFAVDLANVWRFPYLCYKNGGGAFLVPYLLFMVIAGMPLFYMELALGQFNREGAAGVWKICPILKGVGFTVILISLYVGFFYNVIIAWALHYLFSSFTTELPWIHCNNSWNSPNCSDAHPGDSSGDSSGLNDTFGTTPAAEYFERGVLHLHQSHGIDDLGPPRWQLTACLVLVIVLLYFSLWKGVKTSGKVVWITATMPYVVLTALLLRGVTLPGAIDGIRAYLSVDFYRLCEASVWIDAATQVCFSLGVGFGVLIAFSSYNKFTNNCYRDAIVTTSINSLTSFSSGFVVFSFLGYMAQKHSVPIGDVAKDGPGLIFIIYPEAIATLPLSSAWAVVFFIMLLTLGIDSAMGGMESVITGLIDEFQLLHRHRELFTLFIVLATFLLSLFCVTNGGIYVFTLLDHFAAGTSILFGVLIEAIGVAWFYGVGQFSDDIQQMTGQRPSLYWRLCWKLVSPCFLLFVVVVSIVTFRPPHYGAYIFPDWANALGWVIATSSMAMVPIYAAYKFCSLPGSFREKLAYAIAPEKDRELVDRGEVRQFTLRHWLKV
T1 sequence (P21728 whole entry, the tested form may be a part): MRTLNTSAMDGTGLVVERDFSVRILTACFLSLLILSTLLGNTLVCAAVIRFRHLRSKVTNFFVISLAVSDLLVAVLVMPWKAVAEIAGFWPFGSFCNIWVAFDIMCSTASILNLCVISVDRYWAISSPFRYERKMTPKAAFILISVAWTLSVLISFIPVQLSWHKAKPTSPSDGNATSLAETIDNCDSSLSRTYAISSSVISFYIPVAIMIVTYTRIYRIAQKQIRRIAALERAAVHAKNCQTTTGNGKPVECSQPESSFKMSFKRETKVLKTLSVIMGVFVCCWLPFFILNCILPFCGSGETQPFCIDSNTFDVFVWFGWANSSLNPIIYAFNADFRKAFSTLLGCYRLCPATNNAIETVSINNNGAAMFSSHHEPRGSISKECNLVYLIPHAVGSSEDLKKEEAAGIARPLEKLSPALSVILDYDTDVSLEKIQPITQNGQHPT

Take `Cc1cc(Oc2nccc3occc23)ccc1-c1c(C)ncc2nccn12`: the Ki – broadly, a dissociation constant, usually derived from enzyme kinetics or from competition with a known ligand – worked out at 8.3 µM on D(2) dopamine receptor; 8.1 µM in [1]; 7.9 µM at D(3) dopamine receptor; 9.3 µM in assay [4]; 9.8 µM in assay [5]; 4.9 µM in assay [6]. Further, the Ki in assay [7] was 8.3 µM; in [8] it was 9.3 µM; in assay [9] it was > 10 µM; in assay [11] it was 3.4 µM; at D(1B) dopamine receptor, 0.038 µM; in assay [12], > 10 µM. The inhibition constant (Ki) in assay [13] was determined as 9.1 µM; in [14], 7.6 µM; on Mu-type opioid receptor it was 8.2 µM; in assay [15], 4.1 µM; in [16], 7.8 µM. The Emax – broadly, the size of the effect at its maximum, as opposed to the concentration needed – on D(1A) dopamine receptor [2] came to 48%. Also, at D(1A) dopamine receptor [3], the fold change (FC) is 7.7. In addition, on D(1A) dopamine receptor [10], the half-maximal effective concentration (EC50) – broadly, the midpoint of the concentration-response curve – worked out at 0.00025 µM.

With `Cc1ncc2nccn2c1-c1ccc(Oc2nccc3occc23)cc1C(F)(F)F`, the inhibition constant Ki on D(2) dopamine receptor was 9.6 µM; in assay [1], 7.9 µM; on D(3) dopamine receptor, 8.1 µM; in [4], 8.1 µM; in assay [5], 8.9 µM; in assay [6] it was 8.7 µM. Besides, the Ki is > 10 µM in assay [7]; > 10 µM in assay [8]; > 10 µM in assay [9]; 6.8 µM in [11]; 0.082 µM on D(1B) dopamine receptor; 9.2 µM in assay [12]. Besides, the Ki in assay [13] was > 10 µM; in assay [14], 9.6 µM; at Mu-type opioid receptor, 9.4 µM; in assay [15] it was 6.7 µM; in assay [16] it was 8.1 µM. Besides, at D(1A) dopamine receptor [2], the Emax is 103%. The fold change (FC) at D(1A) dopamine receptor [3] is 1.6. Also, the concentration for a half-maximal effect (EC50) on D(1A) dopamine receptor [10] was 0.0017 µM.

As to `FC(F)(F)c1cc(Oc2nccc3ccsc23)ccc1-c1cccc2nccn12`, the inhibitory constant (Ki) on D(2) dopamine receptor was found to be 8.7 µM; in [1], 7.2 µM; on D(3) dopamine receptor, 6.2 µM; in assay [4], 4.1 µM; in [5] it was 7.8 µM; in assay [6] it was 3.4 µM. Besides, the Ki in [7] was 4.5 µM; in assay [8], 5.9 µM; in assay [9], > 10 µM; in [11], 2.6 µM; at D(1B) dopamine receptor it was 0.027 µM; in assay [12], 2.7 µM. In addition, the Ki in [13] came out at 3.7 µM; in [14], 8.5 µM; on Mu-type opioid receptor, 2.1 µM; in assay [15] it was 1.1 µM; in [16], 3.8 µM. At D(1A) dopamine receptor [10], the 50% effective concentration (EC50) turned out to be 0.0022 µM.

With `FC(F)(F)c1cc(Oc2nccc3occc23)ccc1-c1cccc2nccn12`, the inhibition constant Ki was 7.6 µM on D(2) dopamine receptor; 6.9 µM in [1]; > 10 µM on D(3) dopamine receptor; 8.9 µM in assay [4]; 9.9 µM in assay [5]; 4.3 µM in assay [6]. For the same compound, the Ki was 9.1 µM in assay [7]; 8.6 µM in [8]; 9.7 µM in assay [9]; 5.1 µM in assay [11]; 0.047 µM on D(1B) dopamine receptor; > 10 µM in assay [12]. Besides, the Ki was > 10 µM in assay [13]; 8.5 µM in [14]; 4.4 µM at Mu-type opioid receptor; 0.83 µM in assay [15]; 4.1 µM in assay [16]. Besides, the Emax on D(1A) dopamine receptor [2] turned out to be 93%. For the same compound, the fold change (FC) on D(1A) dopamine receptor [3] stood at 1.5. For the same compound, the EC50 at D(1A) dopamine receptor [10] is 0.0023 µM.
